Laboratory results taken from ChEMBL document CHEMBL1150273, “Aza-peptidyl Michael acceptors. A new class of potent and selective inhibitors of asparaginyl endopeptidases (legumains) from evolutionarily diverse pathogens” (J Med Chem, 2008).
pIC50: −log10 of the molar value.

Experiments:
[1] = Inhibition of Trichomonas vaginalis G3 AE1 expressed in Pichia pastoris after 20 mins
Summary of the method: (§1)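 Recombinant AE zymogens expressed in Pichia pastoris; SmAE and TvAE1 autoactivated in 0.5 M sodium acetate, 4 mM DTT, pH 4.5, 37 °C, 3 h to overnight; IrAE used without activation. Buffer 0.1 M citrate phosphate, 4 mM DTT, pH 6.8 (SmAE, TvAE1) or pH 5.5 (IrAE). Inhibitor 2.0–0.0002 µM final, 20 min preincubation at room temperature; 10 µM final Cbz-Ala-Ala-Asn-AMC, 20 min; IC50 from RFU/min vs concentration.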

[2] = Inhibition of Ixodes ricinus AE expressed in Pichia pastoris after 20 mins; summary of the method: as §1
[3] = Inhibition of Schistosoma mansoni AE expressed in Pichia pastoris after 20 mins; summary of the method: as §1
[4] = test system: Schistosoma mansoni; experiment: Inhibition of Schistosoma mansoni AE assessed as ratio of pseudo-first-order inhibition rate constant to inhibitor concentration
Summary of the method: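 Autoactivated recombinant SmAE added to six inhibitor concentrations (0–1 µM final) in 0.1 M citrate phosphate, 2 mM DTT, pH 6.8 with 20 µM Cbz-Ala-Ala-Asn-AMC; progress followed every 2 s for 30 min at 25 °C (ex 355, em 460 nm); kobs/[I] by nonlinear regression, corrected for substrate by factor 1.33.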

Compound	pIC50 [1]	pIC50 [2]	pIC50 [3]	Ratio [4]
C[C@H](NC(=O)OCc1ccccc1)C(=O)N[C@@H](C)C(=O)NN(CC(N)=O)C(=O)/C=C/C(=O)N1Cc2ccccc2C1	7.70	8.35	6.52	
C[C@H](NC(=O)OCc1ccccc1)C(=O)N[C@@H](C)C(=O)NN(CC(N)=O)C(=O)/C=C/c1ccco1		5.12	< 5.70	
C[C@H](NC(=O)OCc1ccccc1)C(=O)N[C@@H](C)C(=O)NN(CC(N)=O)C(=O)/C=C/C(=O)N(Cc1ccccc1)c1ccccc1	> 9.00	> 9.00	7.15	
C[C@H](NC(=O)OCc1ccccc1)C(=O)N[C@@H](C)C(=O)NN(CC(N)=O)C(=O)/C=C/C(=O)N1CC=C(c2ccccc2)CC1	8.00	7.07	6.12	
C[C@H](NC(=O)OCc1ccccc1)C(=O)N[C@@H](C)C(=O)NN(CC(N)=O)C(=O)/C=C/C(=O)N(Cc1ccccc1)Cc1ccc2ccccc2c1	8.22	8.10	7.15	6100 M⁻¹ s⁻¹
C[C@H](NC(=O)OCc1ccccc1)C(=O)N[C@@H](C)C(=O)NN(CC(N)=O)C(=O)/C=C/C(=O)NCc1ccccc1	8.00	6.70	6.00	
C[C@H](NC(=O)OCc1ccccc1)C(=O)N[C@@H](C)C(=O)NN(CC(N)=O)C(=O)/C=C/C(=O)NCc1ccc(F)cc1	7.12	6.60	6.10	
C[C@H](NC(=O)OCc1ccccc1)C(=O)N[C@@H](C)C(=O)NN(CC(N)=O)C(=O)/C=C/C(=O)Nc1ccccc1	7.70	8.00	6.15	
C[C@H](NC(=O)OCc1ccccc1)C(=O)N[C@@H](C)C(=O)NN(CC(N)=O)C(=O)/C=C/C(=O)N(C)c1ccccc1	8.30	8.74	7.22	
CCOC(=O)/C=C/C(=O)N(CC(N)=O)NC(=O)[C@H](C)NC(=O)[C@H](C)NC(=O)CCCC[C@@H]1SC[C@@H]2NC(=O)N[C@@H]21	> 8.00	8.55	8.00	
CCCCN(CCCC)C(=O)/C=C/C(=O)N(CC(N)=O)NC(=O)[C@H](C)NC(=O)[C@H](C)NC(=O)OCc1ccccc1	6.00	7.00	6.26	
C[C@H](NC(=O)OCc1ccccc1)C(=O)N[C@@H](C)C(=O)NN(CC(N)=O)C(=O)/C=C/C(=O)N(C)CCc1ccccc1	7.30		6.22	
C[C@H](NC(=O)OCc1ccccc1)C(=O)N[C@@H](C)C(=O)NN(CC(N)=O)C(=O)/C=C/C(=O)N1CCCCC1	6.30		6.00	

Further lines, with some results ahead:

pIC50 [1]	Compound	pIC50 [2]	pIC50 [3]	Ratio [4]
5.10	C[C@H](NC(=O)OCc1ccccc1)C(=O)N[C@@H](C)C(=O)NN(CC(N)=O)C(=O)/C=C/c1cccnc1	4.82	< 5.70	
5.30	C[C@H](NC(=O)OCc1ccccc1)C(=O)N[C@@H](C)C(=O)NN(CC(N)=O)C(=O)/C=C/C(=O)N(Cc1ccco1)Cc1ccco1	4.82	6.05	
8.00	C[C@H](NC(=O)OCc1ccccc1)C(=O)N[C@@H](C)C(=O)NN(CC(N)=O)C(=O)/C=C/C(=O)N1CCc2ccccc2C1	7.60	6.70	
8.46	C[C@H](NC(=O)OCc1ccccc1)C(=O)N[C@@H](C)C(=O)NN(CC(N)=O)C(=O)/C=C/C(=O)N1CCCc2ccccc21	8.40	7.15	
8.64	COc1ccc(CN(Cc2ccccc2)C(=O)/C=C/C(=O)N(CC(N)=O)NC(=O)[C@H](C)NC(=O)[C@H](C)NC(=O)OCc2ccccc2)cc1	7.92	7.05	
> 9.00	C[C@H](NC(=O)OCc1ccccc1)C(=O)N[C@@H](C)C(=O)NN(CC(N)=O)C(=O)/C=C/C(=O)N(Cc1ccccc1)Cc1ccc(F)cc1	6.15	7.22	
7.10	C[C@H](NC(=O)OCc1ccccc1)C(=O)N[C@@H](C)C(=O)NN(CC(N)=O)C(=O)/C=C/C(=O)N(C)C(Cc1ccccc1)C(=O)N(C)CCc1ccccc1 (some centres not stated)	6.52	6.12	
> 9.00	C[C@H](NC(=O)OCc1ccccc1)C(=O)N[C@@H](C)C(=O)NN(CC(N)=O)C(=O)/C=C/C(=O)N(Cc1ccccc1)Cc1cccc2ccccc12	8.22	7.21	6180 M⁻¹ s⁻¹
